Tests used:
Assay type in all cases: cell-based
[1] = tested on: MDA-MB-231; assay: Inhibition of endoplasmic reticulum calcium channel in human MDA-MB-231 cells assessed as reduction in endoplasmic reticulum intracellular calcium release at 100 uM pretreated for 15 mins followed by SERCA inhibitor CPA addition measured after 700 secs by PBX dye based FLIPR assay relative to control
How it was run: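 Same MDA-MB-231 PBX-dye FLIPR protocol: 15 min compound pretreatment at room temperature, then BAPTA (500 µM) and CPA (10 µM) to deplete ER stores. Peak 1 height after CPA addition (ER Ca2+ release) expressed as % inhibition relative to the DMSO control. Excitation 470–495 nm, emission 515–575 nm.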

[2] = molecular target: T1, Calcium release-activated calcium channel protein 1 (Homo sapiens, UniProt Q96D31); assay: Inhibition of […] Orai1-medited store operated calcium entry in human MDA-MB-231 cells pretreated for 15 mins followed by BAPTA addition by PBX dye based FLIPR assay
How it was run: (§1)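 MDA-MB-231 cells seeded 2×10^3/well and used 3 days later. Loaded 1 h at 37 °C with 2 µM PBX calcium dye, 5% signal enhancer and 500 µM probenecid in PSS, pH 7.3. Compound pretreated 15 min at room temperature. Then 500 µM BAPTA, 10 µM CPA, and 0.5 mM CaCl2 700 s after CPA. Read-out: peak 2 height as % inhibition vs DMSO. 95% CI, n = 4.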
Target sequence in this assay (Q96D31 whole entry): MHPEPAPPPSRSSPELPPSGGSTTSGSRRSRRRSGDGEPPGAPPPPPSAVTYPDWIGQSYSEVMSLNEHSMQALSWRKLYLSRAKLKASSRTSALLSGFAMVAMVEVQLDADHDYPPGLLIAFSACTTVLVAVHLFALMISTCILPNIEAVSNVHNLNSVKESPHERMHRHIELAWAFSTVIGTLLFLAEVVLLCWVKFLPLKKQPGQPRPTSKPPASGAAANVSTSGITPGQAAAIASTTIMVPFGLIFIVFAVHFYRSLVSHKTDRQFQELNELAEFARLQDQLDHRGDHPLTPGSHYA

[3] = molecular target: T1, Calcium release-activated calcium channel protein 1; assay: Inhibition of […] Orai1-medited store operated calcium entry in human MDA-MB-231 cells at 100 uM pretreated for 15 mins followed by BAPTA addition by PBX dye based FLIPR assay relative to control; how it was run: as §1
Target sequence in this assay (Q96D31 whole entry, looked up): as the sequence (Q96D31 whole entry) above

[4] = molecular target: T1, Calcium release-activated calcium channel protein 1; assay: Inhibition of […] Orai1-medited store operated calcium entry in human MDA-MB-231 cells at 10 uM pretreated for 15 mins followed by BAPTA addition by PBX dye based FLIPR assay relative to control; how it was run: as §1
Target sequence in this assay (Q96D31 whole entry, looked up): as the sequence (Q96D31 whole entry) above

[5] = molecular target: T1, Calcium release-activated calcium channel protein 1; assay: Inhibition of […] Orai1-medited store operated calcium entry in human MDA-MB-231 cells at 30 uM pretreated for 15 mins followed by BAPTA addition by PBX dye based FLIPR assay relative to control; how it was run: as §1
Target sequence in this assay (Q96D31 whole entry, looked up): as the sequence (Q96D31 whole entry) above

[6] = molecular target: T1, Calcium release-activated calcium channel protein 1; assay: Inhibition of […] Orai1-medited store operated calcium entry in human MDA-MB-231 cells at 300 uM pretreated for 15 mins followed by BAPTA addition by PBX dye based FLIPR assay relative to control; how it was run: as §1
Target sequence in this assay (Q96D31 whole entry, looked up): as the sequence (Q96D31 whole entry) above

SMILES	IC50 [2] [µM]	inhibition [3] [%]	inhibition [4] [%]	inhibition [5] [%]	inhibition [6] [%]	inhibition [1] [%]
Cc1ccccc1C1=NN(C(=O)COc2ccccc2)C(O)(C(F)(F)F)C1 (stereo unspecified)	105	–	–	–	–	< 20
O=C(Cc1ccccc1)N1N=C(c2ccccn2)CC1(O)C(F)(F)F (stereo unspecified)	–	20	–	–	–	< 10
O=C(Cc1ccccc1)N1N=C(c2cccc(C(F)(F)F)c2)CC1(O)C(F)(F)F (stereo unspecified)	29	–	–	–	–	< 10
O=C(Cc1ccccc1)N1N=C(c2cccc(OC(F)(F)F)c2)CC1(O)C(F)(F)F (stereo unspecified)	–	50	–	–	–	< 10
Cc1ccccc1C1(O)CC(C(F)(F)F)=NN1C(=O)c1ccccc1 (stereo unspecified)	–	–	20	–	–	< 10
Cc1cccc(C2=NN(C(=O)c3ccccc3)C(O)(C(F)(F)F)C2)c1 (stereo unspecified)	–	30	–	–	–	< 10
Cc1ccccc1CC(=O)N1N=C(c2ccccc2C)CC1(O)C(F)(F)F (stereo unspecified)	–	20	–	–	–	< 10
O=C(Cc1ccccc1)N1N=C(c2ccccc2F)CC1(O)C(F)(F)F (stereo unspecified)	–	30	–	–	–	< 10
Cc1ccccc1C1=NN(C(=O)Cc2cccc(Cl)c2)C(O)(C(F)(F)F)C1 (stereo unspecified)	79	–	–	–	–	< 10
O=C(Cc1ccccc1)N1N=C(c2cccc([N+](=O)[O-])c2)CC1(O)C(F)(F)F (stereo unspecified)	89	–	–	–	–	< 10
Cc1cccc(C2(O)CC(C(F)(F)F)=NN2C(=O)c2ccccc2)c1 (stereo unspecified)	–	< 10	–	–	–	< 10
O=C(Cc1ccccc1)N1N=C(c2ccc(Cl)cc2Cl)CC1(O)C(F)(F)F (stereo unspecified)	58	60	–	–	–	< 10
O=C(Cc1ccccc1)N1N=C(c2cccc(F)c2F)CC1(O)C(F)(F)F (stereo unspecified)	55	80	–	–	–	< 10
Cc1ccc(CC(=O)N2N=C(c3ccccc3C)CC2(O)C(F)(F)F)cc1 (stereo unspecified)	55	–	–	–	–	< 10
Cc1ccccc1C1=NN(C(=O)CC2CCCCC2)C(O)(C(F)(F)F)C1 (stereo unspecified)	–	< 10	–	–	–	< 10
O=C(Cc1ccccc1)N1N=C(c2cccc(NC(=O)C(F)(F)F)c2)CC1(O)C(F)(F)F (stereo unspecified)	–	–	–	60	–	< 10
COc1ccccc1CC(=O)N1N=C(c2cccc(C)c2)CC1(O)C(F)(F)F (stereo unspecified)	–	50	–	–	–	< 10
Cc1cccc(C2=NN(C(=O)Cc3cccc(Cl)c3)C(O)(C(F)(F)F)C2)c1 (stereo unspecified)	75	–	–	–	–	< 10
Cc1ccccc1C1=NN(C(=O)Cc2ccc(Cl)cc2)C(O)(C(F)(F)F)C1 (stereo unspecified)	47	–	–	–	–	< 10
COc1ccc(CC(=O)N2N=C(c3ccccc3C)CC2(O)C(F)(F)F)cc1 (stereo unspecified)	–	30	–	–	–	< 10
Cc1cccc(C2=NN(C(=O)Cc3ccccc3C)C(O)(C(F)(F)F)C2)c1 (stereo unspecified)	–	< 10	–	–	–	< 10
Cc1cccc(CC(=O)N2N=C(c3ccccc3C)CC2(O)C(F)(F)F)c1 (stereo unspecified)	42	–	–	–	–	< 10
Cc1cccc(C2=NN(C(=O)COc3ccccc3)C(O)(C(F)(F)F)C2)c1 (stereo unspecified)	–	< 10	–	–	–	< 10
Cc1cccc(C2=NN(C(=O)CC3CCCCC3)C(O)(C(F)(F)F)C2)c1 (stereo unspecified)	–	< 10	–	–	–	< 10

SMILES	IC50 [2] [µM]	inhibition [3] [%]	inhibition [4] [%]	inhibition [5] [%]	inhibition [6] [%]	inhibition [1] [%]
CS(=O)(=O)Nc1cccc(C2=NN(C(=O)Cc3ccccc3)C(O)(C(F)(F)F)C2)c1 (stereo unspecified)	–	–	–	20	–	< 10
O=C(Cc1ccccc1)N1N=C(c2cccnc2)CC1(O)C(F)(F)F (stereo unspecified)	–	< 10	–	–	–	< 10
O=C(Cc1ccccc1)N1N=C(C(F)(F)F)CC1(O)c1ccccc1[N+](=O)[O-] (stereo unspecified)	–	30	–	–	–	20
O=C(Cc1ccccc1)N1N=C(c2ccccc2[N+](=O)[O-])CC1(O)C(F)(F)F (stereo unspecified)	–	40	–	–	–	< 10
O=C(Cc1ccccc1)N1N=C(c2ccccc2Cl)CC1(O)C(F)(F)F (stereo unspecified)	33	–	–	–	–	50
Cc1cccc(C2=NN(C(=O)Cc3ccc(Cl)cc3)C(O)(C(F)(F)F)C2)c1 (stereo unspecified)	60	–	–	–	–	< 10
N#Cc1cccc(C2=NN(C(=O)Cc3ccccc3)C(O)(C(F)(F)F)C2)c1 (stereo unspecified)	–	< 10	–	–	–	< 10
COc1cccc(CC(=O)N2N=C(c3ccccc3C)CC2(O)C(F)(F)F)c1 (stereo unspecified)	–	60	–	–	–	< 10
O=C(Cc1ccccc1)N1N=C(c2ccccc2OC(F)(F)F)CC1(O)C(F)(F)F (stereo unspecified)	–	< 10	–	–	–	< 10
COc1cccc(CC(=O)N2N=C(c3cccc(C)c3)CC2(O)C(F)(F)F)c1 (stereo unspecified)	32	–	–	–	–	< 10
O=C(Cc1ccccc1)N1N=C(c2cc(Cl)ccc2Cl)CC1(O)C(F)(F)F (stereo unspecified)	54	60	–	–	–	< 10
O=C(Cc1ccccc1)N1N=C(c2c(F)cccc2F)CC1(O)C(F)(F)F (stereo unspecified)	–	< 10	–	–	–	< 10
Cc1cccc(CC(=O)N2N=C(c3cccc(C)c3)CC2(O)C(F)(F)F)c1 (stereo unspecified)	45	–	–	–	–	< 10
COc1ccccc1CC(=O)N1N=C(c2ccccc2C)CC1(O)C(F)(F)F (stereo unspecified)	–	60	–	–	–	< 10
Cc1ccccc1C1=NN(C(=O)Cc2ccccc2Cl)C(O)(C(F)(F)F)C1 (stereo unspecified)	40	–	–	–	–	< 10
COc1ccccc1C1=NN(C(=O)Cc2ccccc2)C(O)(C(F)(F)F)C1 (stereo unspecified)	–	25	–	–	–	< 10
COc1ccc(CC(=O)N2N=C(c3cccc(C)c3)CC2(O)C(F)(F)F)cc1 (stereo unspecified)	33	–	–	–	–	< 10
Cc1ccccc1C1=NN(C(=O)c2ccccc2)C(O)(C(F)(F)F)C1 (stereo unspecified)	–	20	–	–	–	< 10
Cc1ccc(CC(=O)N2N=C(c3cccc(C)c3)CC2(O)C(F)(F)F)cc1 (stereo unspecified)	42	–	–	–	–	< 10
COc1cccc(OC)c1C1=NN(C(=O)Cc2ccccc2)C(O)(C(F)(F)F)C1 (stereo unspecified)	–	< 10	–	–	–	< 10
COc1cccc(C2=NN(C(=O)Cc3ccccc3)C(O)(C(F)(F)F)C2)c1 (stereo unspecified)	–	36 to 37	14	–	–	< 10
Cc1cccc(C2=NN(C(=O)Cc3ccccc3Cl)C(O)(C(F)(F)F)C2)c1 (stereo unspecified)	42	–	–	–	–	< 10
Cc1ccccc1C1(O)CC(C(F)(F)F)=NN1C(=O)CC1CCCCC1 (stereo unspecified)	–	20	–	–	–	< 10

Further lines, with some results ahead:

IC50 [2] [µM]	inhibition [3] [%]	inhibition [4] [%]	inhibition [5] [%]	inhibition [6] [%]	SMILES	inhibition [1] [%]
–	< 10	–	–	–	CC(=O)Nc1ccc(C2=NN(C(=O)Cc3ccccc3)C(O)(C(F)(F)F)C2)cc1 (stereo unspecified)	< 10
–	< 10	–	–	–	O=C(Cc1ccccc1)N1N=C(c2ccc([N+](=O)[O-])cc2)CC1(O)C(F)(F)F (stereo unspecified)	< 10
–	< 10	–	–	–	Cc1ccc(C2=NN(C(=O)Cc3ccccc3)C(O)(C(F)(F)F)C2)cc1 (stereo unspecified)	< 10
–	–	–	60	–	O=C(Cc1ccccc1)N1N=C(c2cccc(F)c2)CC1(O)C(F)(F)F (stereo unspecified)	< 10
–	< 10	–	–	–	COc1ccc(C2=NN(C(=O)Cc3ccccc3)C(O)(C(F)(F)F)C2)cc1 (stereo unspecified)	< 10
–	< 10	–	–	–	O=C(Cc1ccccc1)N1N=C(c2ccc(F)cc2)CC1(O)C(F)(F)F (stereo unspecified)	< 10
36	–	–	–	–	Cc1cccc(C2=NN(C(=O)Cc3ccccc3)C(O)(C(F)(F)F)C2)c1 (stereo unspecified)	< 10
–	< 10	–	–	50	O=C(Cc1ccccc1)N1N=C(c2ccc(N3CCOCC3)cc2)CC1(O)C(F)(F)F (stereo unspecified)	< 10
–	< 10	–	–	–	O=C(Cc1ccccc1)N1N=C(c2ccccc2)CC1(O)C(F)(F)F (stereo unspecified)	< 10
48	–	–	–	–	O=C(Cc1ccccc1)N1N=C(c2cccc(Cl)c2)CC1(O)C(F)(F)F (stereo unspecified)	< 10
–	< 10	–	–	–	O=C(Cc1ccccc1)N1N=C(c2ccc(Br)cc2)CC1(O)C(F)(F)F (stereo unspecified)	< 10
–	50	–	–	–	O=C(Cc1ccccc1)N1N=C(c2cccc(OCCN3CCOCC3)c2)CC1(O)C(F)(F)F (stereo unspecified)	50
–	< 10	–	–	–	O=C(Cc1ccccc1)N1N=C(c2ccc(OC(F)(F)F)cc2)CC1(O)C(F)(F)F (stereo unspecified)	< 10
89	50	–	–	–	O=C(Cc1ccccc1)N1N=C(c2ccc3c(c2)CCCC3)CC1(O)C(F)(F)F (stereo unspecified)	< 10
–	–	–	50	–	Cc1ccccc1C1=NN(C(=O)Cc2ccccc2)C(O)(C(F)(F)F)C1 (stereo unspecified)	< 10
–	< 10	–	–	50	O=C(Cc1ccccc1)N1N=C(c2ccncc2)CC1(O)C(F)(F)F (stereo unspecified)	< 10
–	< 10	–	–	–	N#Cc1ccc(C2=NN(C(=O)Cc3ccccc3)C(O)(C(F)(F)F)C2)cc1 (stereo unspecified)	< 10
47	–	–	–	–	O=C(Cc1ccccc1)N1N=C(c2cccc(Br)c2)CC1(O)C(F)(F)F (stereo unspecified)	< 10
30	–	–	–	–	O=C(Cc1ccccc1)N1N=C(c2ccccc2Br)CC1(O)C(F)(F)F (stereo unspecified)	< 10
–	< 10	–	–	–	O=C(Cc1ccccc1)N1N=C(c2ccc(Cl)cc2)CC1(O)C(F)(F)F (stereo unspecified)	< 10

From ChEMBL document CHEMBL4118190, “An SAR study of hydroxy-trifluoromethylpyrazolines as inhibitors of Orai1-mediated store operated Ca2+ entry in MDA-MB-231 breast cancer cells using a convenient Fluorescence Imaging Plate Reader assay” (Bioorg Med Chem, 2018)
